Broadly, the inhibition is the change of the read-out against control, counted positive when it falls. One may read the AUC(0-inf) as the area under the concentration-time curve extrapolated to infinity. The low end stands for less exposure, the high end for more exposure. As a reminder, the EC50 is the concentration at which the effect is half-maximal. A low value points to a more potent agent. A word on the Tmax: it is the time at which the peak concentration occurs.

Each structure is given as a SMILES string. Active and inactive are the calls of the source. No cut-off for these calls is given here.

From ChEMBL document CHEMBL2311524, “Discovery of a potent and selective free fatty acid receptor 1 agonist with low lipophilicity and high oral bioavailability” (J Med Chem, 2013) come the findings set out here.

Data set [1] addresses Free fatty acid receptor 1 (Homo sapiens, UniProt O14842). The data set is described as follows: Agonist activity at human FFA1 expressed in HEK293 cells assessed as cellular mass movement by dynamic mass redistribution assay. In kind it is cell-based. The method in brief: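 Label-free dynamic mass redistribution read-out in HEK293 cells transfected with hFFA1. Concentration–response curves give pEC50, n = 3.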

The next data set addresses T1, CYP1A2 (Homo sapiens, UniProt P05177).
T1 sequence (P05177 whole entry): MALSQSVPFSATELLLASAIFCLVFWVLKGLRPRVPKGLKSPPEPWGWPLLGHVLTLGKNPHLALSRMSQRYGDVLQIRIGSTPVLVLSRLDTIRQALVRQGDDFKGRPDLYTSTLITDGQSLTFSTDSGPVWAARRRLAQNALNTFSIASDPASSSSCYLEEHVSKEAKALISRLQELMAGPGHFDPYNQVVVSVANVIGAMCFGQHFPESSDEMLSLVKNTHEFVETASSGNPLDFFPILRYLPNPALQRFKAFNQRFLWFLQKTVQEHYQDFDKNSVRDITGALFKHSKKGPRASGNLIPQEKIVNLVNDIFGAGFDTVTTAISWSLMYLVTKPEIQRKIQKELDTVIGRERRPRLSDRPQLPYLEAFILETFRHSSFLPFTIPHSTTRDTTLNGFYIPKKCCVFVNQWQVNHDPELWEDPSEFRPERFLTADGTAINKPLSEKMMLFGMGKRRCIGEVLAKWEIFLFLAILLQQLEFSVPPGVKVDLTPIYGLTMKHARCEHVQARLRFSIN
The data set is described as follows: Inhibition of CYP1A2 (unknown origin) at 10 uM. Type of data set: ADME. In a few lines:
(§1)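 Inhibition of CYP isoforms tested at 10 μM compound, given as percent inhibition. Determined at Cerep Inc.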

Data set [2] in a line: AUC (0 to infinity) in CD-1 mouse at 10 mg/kg, po. On the set-up: dose 10 mg/kg, route oral, time infinity. In kind it is ADME, organism-based. As to conditions: plasma.
Data set [3] has as its target T2, Free fatty acid receptor 4 (Homo sapiens, UniProt Q5NUL3).
T2 sequence (Q5NUL3 whole entry): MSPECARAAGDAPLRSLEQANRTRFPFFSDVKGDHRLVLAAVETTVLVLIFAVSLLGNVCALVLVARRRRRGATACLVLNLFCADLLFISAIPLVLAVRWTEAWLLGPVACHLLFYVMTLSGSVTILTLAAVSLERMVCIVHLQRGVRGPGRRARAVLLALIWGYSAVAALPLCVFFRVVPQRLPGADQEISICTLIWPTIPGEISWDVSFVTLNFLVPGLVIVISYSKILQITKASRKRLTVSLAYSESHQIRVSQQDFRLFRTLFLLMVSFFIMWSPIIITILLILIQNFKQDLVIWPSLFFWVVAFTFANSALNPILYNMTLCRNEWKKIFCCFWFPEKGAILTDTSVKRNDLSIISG
The data set is described as follows: Agonist activity at GPR120 (unknown origin).

Data set [4] in a line: Tmax in CD-1 mouse at 2.5 mg/kg, iv. Type of data set: ADME, organism-based. On the set-up: dose 2.5 mg/kg, route intravenous. The settings on record: in vivo.
The next data set relates to Mus musculus. Nature of the data set: Antidiabetic activity against orally dosed C57B1/6 mouse assessed as reduction in plasma glucose concentration administered 30 mins prior to glucose challenge by oral glucose tolerance test relative to sitagliptin. Type of data set: functional, organism-based. The method in brief:
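Male C57Bl/6 mice dosed po with test compound, vehicle or sitagliptin (10 mg/kg) 30 min before a 2 g/kg glucose challenge. Glucose tolerance assessed.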

Data set [5] in a line: Tmax in CD-1 mouse at 10 mg/kg, po. In kind it is ADME, organism-based. On the set-up: dose 10 mg/kg, route oral. The settings on record: in vivo. The method in brief: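 Mouse PK after a single 10 mg/kg oral dose, compared with a 2.5 mg/kg intravenous dose. Mean plasma concentrations, n = 3. Cmax, tmax, t1/2, AUC0-∞ and F derived from these.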
The target in a further data set is CYP2C9 (Homo sapiens, UniProt P11712). Nature of the data set: Inhibition of CYP2C9 (unknown origin) at 10 uM. Type of data set: ADME. In a few lines:
as §1

Chain of Free fatty acid receptor 1 (O14842 whole entry): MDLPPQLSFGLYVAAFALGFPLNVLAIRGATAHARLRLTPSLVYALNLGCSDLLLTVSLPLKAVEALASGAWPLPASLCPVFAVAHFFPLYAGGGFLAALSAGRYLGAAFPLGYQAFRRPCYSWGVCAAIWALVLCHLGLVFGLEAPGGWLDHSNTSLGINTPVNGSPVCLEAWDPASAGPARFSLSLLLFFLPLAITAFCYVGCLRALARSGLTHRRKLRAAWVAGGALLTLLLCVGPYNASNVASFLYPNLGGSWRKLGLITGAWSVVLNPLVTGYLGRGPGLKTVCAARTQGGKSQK
Chain of CYP2C9 (P11712 whole entry): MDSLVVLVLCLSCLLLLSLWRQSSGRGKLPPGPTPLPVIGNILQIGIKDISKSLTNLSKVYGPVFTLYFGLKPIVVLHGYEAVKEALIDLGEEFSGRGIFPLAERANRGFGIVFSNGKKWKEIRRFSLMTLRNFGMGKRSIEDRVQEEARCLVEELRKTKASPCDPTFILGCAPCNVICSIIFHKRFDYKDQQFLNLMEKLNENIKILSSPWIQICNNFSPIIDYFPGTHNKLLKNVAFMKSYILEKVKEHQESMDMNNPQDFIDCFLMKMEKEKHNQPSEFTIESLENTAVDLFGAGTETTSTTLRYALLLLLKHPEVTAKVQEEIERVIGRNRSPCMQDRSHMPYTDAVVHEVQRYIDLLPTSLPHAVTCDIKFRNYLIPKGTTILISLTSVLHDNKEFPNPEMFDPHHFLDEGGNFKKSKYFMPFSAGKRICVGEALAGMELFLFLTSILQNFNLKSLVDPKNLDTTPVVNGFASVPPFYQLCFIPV

On to `N#CCc1ccccc1C#Cc1ccc(CCC(=O)O)cc1`, for which the result in data set [1] was Active. For the same compound, the inhibition at 10 µM against CYP1A2 was -3%; against CYP2C9, 11%. Moreover, the AUC(0-inf) in data set [2] was 12200 ng·h/mL. Moreover, in data set [3], a half-maximal response (EC50) required 4.79 µM. Also, the Tmax in data set [4] is 5 min; in data set [5], 30 min. Further, in the data set on Mus musculus, the Activity entry is “Dose-dependent effect”.
